25 molecules from ChEMBL document CHEMBL1138812, “Synthesis and antiviral evaluation of polyhalogenated imidazole nucleosides: dimensional analogues of 2,5,6-trichloro-1-(beta-D-ribofuranosyl)benzimidazole” (J Med Chem, 2004) can be followed below.

Assay [1] relates to Human alphaherpesvirus 1. Nature of the assay: Inhibitory activity against herpes simplex virus type-1 cultures was determined by ELISA assay. In kind it is functional, organism-based. In a few lines: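 BSC-1 cells, 10000 per well in MEM(E) with 10% calf serum, incubated overnight at 37 °C. Drug added in quadruplicate with HSV-1 (KOS) at 100 pfu/well and incubated 3 days at 37 °C. Plates blocked, probed with HRP-conjugated rabbit anti-HSV-1 and developed with TMB; reaction stopped with H2SO4 and read at 450/570 nm. Percent absorbance reduction versus virus-only wells, IC50 by regression.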
(An ELISA detects its analyte on a solid surface through an enzyme-linked reagent.)

The subject of assay [2] is Human betaherpesvirus 5. Nature of the assay: Concentration required to inhibit plaque formation in human cytomegalovirus cultures was determined. The class given is functional, organism-based. In a few lines:
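HFF monolayers infected with about 100 pfu/cm² of HCMV Towne strain (plaque-purified P₀). After adsorption, compound (10 mg/mL DMSO stock, diluted in medium) added at four to eight concentrations in duplicate wells. After 7–10 days at 37 °C, cells fixed and stained with crystal violet and plaques counted microscopically. Percent plaque reduction versus drug-free wells, IC50 by regression against log concentration.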

The test system of assay [3] is KB. Nature of the assay: Concentration required to inhibit KB cell line growth was determined by crystal violet staining method. The class given is functional, cell-based. The conditions noted are these: Homo sapiens. In a few lines:
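KB cells, 3000–5000 per well, incubated overnight at 37 °C, then compound added at six to eight concentrations in quadruplicate. Grown 48 h at 37 °C under CO2 (two population doublings), fixed in 95% ethanol, stained with 0.1% crystal violet, dye eluted with acidified ethanol, absorbance 570 nm. IC50 taken from linear regression of percent inhibition against log concentration.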

Assay [4] concerns HFF. Nature of the assay: Concentration required to inhibit stationary human HFF cell line growth was determined by microscopy examination. The class given is functional, cell-based. In a few lines: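 Toxicity judged by microscopic inspection of uninfected stationary HFF cells in the HCMV plaque assay, scored at the time plaques were counted. Results come from duplicate experiments. IC50 from linear regression of percent inhibition against log concentration.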

Take `OCC1OC(n2c(Br)nc(Br)c2Br)[C@@H](O)C1O` (some centres not stated): the IC50 (usually the point on the concentration scale where inhibition reaches its midpoint) was over 100 µM in assay [1], 32 µM in assay [2], 90 µM in assay [3] and over 100 µM in assay [4].
As to `OC[C@H]1OC(n2c(Cl)nc3nc4cc(Cl)c(Cl)cc4cc32)[C@H](O)[C@@H]1O` (some centres not stated), the IC50 in assay [1] was 70 µM; in assay [2], 2 µM.
On to `OCCOCn1c(Br)nc(Cl)c1Cl`, for which the IC50 in assay [1], in assay [2], in assay [3] and in assay [4] was over 100 µM throughout.
In the case of `OCCOCn1c(Br)nc(Br)c1Br`, the IC50 in assay [1], in assay [2], in assay [3] and in assay [4] was over 100 µM each time.
As to `OC[C@H]1O[C@@H](n2c(Cl)nc(Cl)c2Cl)[C@H](O)[C@@H]1O`, the IC50 in assay [1], in assay [2], in assay [3] and in assay [4] was over 100 µM throughout.
For `OC[C@H]1OC(n2c(Cl)nc3cc4cc(Cl)c(Cl)cc4nc32)[C@H](O)[C@@H]1O` (some centres not stated), the results for the IC50 in assay [1] and in assay [2] were 90 µM and 18 µM, respectively.
Take `OC[C@H]1O[C@@H](n2c(Cl)nc3cc(Cl)c(Cl)cc32)[C@H](O)[C@@H]1O`: the IC50 in assay [3] is over 100 µM.
`OC[C@H]1O[C@@H](n2c(Cl)nc(Cl)c2Cl)[C@H](O)[C@H]1O`: the IC50 in assay [1] was 50 µM; in assay [2] it was over 100 µM; in assay [3], over 100 µM; in assay [4], over 100 µM.
Turning to `OC[C@H]1OC(n2cnc(Cl)c2Cl)[C@H](O)[C@@H]1O` (some centres not stated), the IC50 in assay [1], in assay [2], in assay [3] and in assay [4] was over 100 µM in each case.
Turning to `OCC(CO)OCn1c(Cl)nc(Cl)c1Cl`, the IC50 was 30 µM in assay [1], over 100 µM in assay [2], 25 µM in assay [3] and over 100 µM in assay [4].
`OCC(CO)OCn1c(Br)nc(Cl)c1Cl`: the IC50 in assay [1], in assay [2], in assay [3] and in assay [4] was over 100 µM in each case.
As for `Clc1nc(Cl)c(Cl)[nH]1`, the values for the IC50 in assay [2] and in assay [4] were 30 µM and 75 µM, respectively.
In the same order, the values of `Clc1nc(Br)[nH]c1Cl` are 41 µM and over 100 µM.
`OC[C@H]1OC(n2c(Cl)nc3cc4cc(Cl)c(Cl)cc4cc32)[C@H](O)[C@@H]1O` (some centres not stated) showed an IC50 in assay [2] of 2 µM.
For `OC[C@H]1O[C@@H](n2c(Br)nc(Br)c2Br)[C@H](O)[C@H]1O`, the IC50 in assay [1], in assay [2], in assay [3] and in assay [4] was over 100 µM in each case.
As to `OCCOCn1c(Cl)nc(Cl)c1Cl`, the IC50 in assay [1] was 35 µM; in assay [2], over 100 µM; in assay [3] it was 25 µM; in assay [4], 45 µM.
Regarding `OC[C@H]1O[C@@H](n2c(Br)nc3cc(Cl)c(Cl)cc32)[C@H](O)[C@@H]1O`, the IC50 in assay [2] was 0.7 µM; in assay [3], over 100 µM.
For the molecule `OC[C@H]1O[C@@H](n2cnc3cc(Cl)c(Cl)cc32)[C@@H](O)[C@H]1O`, the IC50 in assay [1] was found to be 30 µM; in assay [2], 42 µM; in assay [3], 36 µM; in assay [4], 24 µM.
On to `OC[C@H]1O[C@@H](n2c(Br)nc(Cl)c2Cl)[C@H](O)[C@@H]1O`, for which the IC50 in assay [1], in assay [2], in assay [3] and in assay [4] was over 100 µM in each case.
On to `OCC(CO)OCn1c(Br)nc(Br)c1Br`, for which the IC50 in assay [1], in assay [2], in assay [3] and in assay [4] was over 100 µM in each case.
In the case of `OC[C@H]1O[C@@H](n2c(Br)nc(Cl)c2Cl)[C@H](O)[C@H]1O`, the IC50 in assay [1], in assay [2], in assay [3] and in assay [4] was over 100 µM throughout.
`OC[C@H]1OC(n2cnc(Br)c2Br)[C@H](O)[C@@H]1O` (some centres not stated): the IC50 in assay [1], in assay [2], in assay [3] and in assay [4] was over 100 µM in each case.
As for `OCC1OC(n2c(Br)nc(Cl)c2Cl)[C@@H](O)C1O` (some centres not stated), the IC50 in assay [1], in assay [2], in assay [3] and in assay [4] was over 100 µM throughout.
Regarding `Brc1nc(Br)c(Br)[nH]1`, the values for the IC50 in assay [2] and in assay [4] were 37 µM and 75 µM, respectively.
For the molecule `OC[C@H]1O[C@@H](n2c(Br)nc(Br)c2Br)[C@H](O)[C@@H]1O`, the concentration for half-maximal inhibition (IC50) stood at 60 µM in assay [1], 30 µM in assay [2], 65 µM in assay [3] and 100 µM in assay [4].
